{"source": "ChEMBL document CHEMBL2321791", "about": "“A new cytotoxic quinolone alkaloid and a pentacyclic steroidal glycoside from the stem bark of Crataeva nurvala: study of anti-proliferative and apoptosis inducing property” (Eur J Med Chem, 2013)", "key": {"PC-3 [1]": {"test_system": "PC-3", "assay": "Cytotoxicity against human PC3 cells", "format": "functional, cell-based", "procedure,_shortened": "(§1)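 MTT viability assay. Cells were plated at 3 × 10³ cells/well and treated in triplicate with a range of concentrations, with final DMSO at 0.2%. After 48 h incubation, MTT (0.5 mg/mL) was added for a further 4 h at 37 °C. Formazan was read by optical density at 570 nm and percentage viability calculated.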"}, "HeLa [2]": {"test_system": "HeLa", "assay": "Cytotoxicity against human HeLa cells", "format": "functional, cell-based", "procedure,_shortened": "as §1"}, "MCF7 [3]": {"test_system": "MCF7", "assay": "Cytotoxicity against human MCF7 cells", "format": "functional, cell-based", "procedure,_shortened": "as §1"}, "HeLa [4]": {"test_system": "HeLa", "assay": "Cell cycle arrest in human HeLa cells assessed as cells at G1 phase at 1 uM measured after 24 hrs by propidium iodide/FACS analysis (reference value: 14.7%)", "format": "functional"}, "HeLa [5]": {"test_system": "HeLa", "assay": "Cell cycle arrest in human HeLa cells assessed as cells at G0 phase at 1 uM measured after 24 hrs by propidium iodide/FACS analysis (reference value: 68.6%)", "format": "functional"}, "HeLa [6]": {"test_system": "HeLa", "assay": "Cell cycle arrest in human HeLa cells assessed as cells at G1 phase at 50 uM measured after 24 hrs by propidium iodide/FACS analysis (reference value: 14.7%)", "format": "functional"}, "HeLa [7]": {"test_system": "HeLa", "assay": "Inhibition of cell migration in human HeLa cells at 50 uM for 24 hrs by wound healing assay", "format": "functional, cell-based", "procedure,_shortened": "(§2)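 Wound-healing (scratch) assay. Cells were seeded at 5.5 × 10⁵ cells/well in 6-well plates and grown overnight to a confluent monolayer. After 24 h serum starvation, the monolayer was scratched with a pipette tip, washed with serum-free medium and photographed at 0 h. Cells were then treated for 24 h in 1% serum medium with compound or DMSO vehicle. Scratched area was quantified in three random fields per treatment across three independent experiments.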"}, "HeLa [8]": {"test_system": "HeLa", "assay": "Cytotoxicity against human HeLa cells at 50 uM measured after 48 hrs by MTT assay", "format": "cell-based", "procedure,_shortened": "as §1"}, "HeLa [9]": {"test_system": "HeLa", "assay": "Inhibition of cell migration in human HeLa cells at 80 uM for 24 hrs by wound healing assay", "format": "functional, cell-based", "procedure,_shortened": "as §2"}, "HeLa [10]": {"test_system": "HeLa", "assay": "Inhibition of colony formation in human HeLa cells at sub-lethal dose measured after 5 days by colony formation assay", "format": "functional, cell-based", "procedure,_shortened": "(§3)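 Clonogenic assay. Cells were seeded at 1 × 10³ cells/well in 6-well plates, and the medium was replaced after 24 h. Cells were then exposed to various concentrations of compound, alongside DMSO vehicle, for 5 days at 37 °C in 5% CO₂. Colonies were fixed with 4% paraformaldehyde, stained with 0.5% crystal violet, then counted and averaged over randomly chosen fields (n = 3).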"}, "PC-3 [11]": {"test_system": "PC-3", "assay": "Cytotoxicity against human PC3 cells at 50 uM measured after 48 hrs by MTT assay", "format": "cell-based", "conditions": "pc-3, 48 h", "procedure,_shortened": "as §1"}, "PC-3 [12]": {"test_system": "PC-3", "assay": "Inhibition of cell migration in human PC3 cells at 80 uM for 24 hrs by wound healing assay", "format": "functional, cell-based", "procedure,_shortened": "as §2"}, "PC-3 [13]": {"test_system": "PC-3", "assay": "Inhibition of cell migration in human PC3 cells at 50 uM for 24 hrs by wound healing assay", "format": "functional, cell-based", "procedure,_shortened": "as §2"}, "HeLa [14]": {"test_system": "HeLa", "assay": "Inhibition of colony formation in human HeLa cells measured after 5 days by colony formation assay", "format": "functional, cell-based", "procedure,_shortened": "as §3"}, "HeLa [15]": {"test_system": "HeLa", "assay": "Cell cycle arrest in human HeLa cells assessed as cells at G0 phase at 50 uM measured after 24 hrs by propidium iodide/FACS analysis (reference value: 68.6%)", "format": "functional"}, "MCF7 [16]": {"test_system": "MCF7", "assay": "Inhibition of cell migration in human MCF7 cells at 50 uM for 24 hrs by wound healing assay", "format": "functional, cell-based", "procedure,_shortened": "as §2"}, "PC-3 [17]": {"test_system": "PC-3", "assay": "Inhibition of colony formation in human PC3 cells at sub-lethal dose measured after 5 days by colony formation assay", "format": "functional, cell-based", "procedure,_shortened": "as §3"}, "MCF7 [18]": {"test_system": "MCF7", "assay": "Inhibition of cell migration in human MCF7 cells at 80 uM for 24 hrs by wound healing assay", "format": "functional, cell-based", "procedure,_shortened": "as §2"}}, "note": "Calls of active or inactive are those of the source. No cut-off for these calls is given here.", "data": [{"smiles": "COc1cc(OC)c2c(=O)c(-c3ccccc3)cn(C)c2c1", "values": [{"measurement": "Activity", "setting": "PC-3 [1]", "result": "inactive"}, {"measurement": "Activity", "setting": "HeLa [2]", "result": "inactive"}, {"measurement": "Activity", "setting": "MCF7 [3]", "result": "inactive"}]}, {"smiles": "COc1cc(OC)c2c(O)c(-c3ccccc3)cnc2c1", "values": [{"measurement": "Activity", "setting": "PC-3 [1]", "result": "inactive"}, {"measurement": "Activity", "setting": "HeLa [2]", "result": "inactive"}, {"measurement": "Activity", "setting": "MCF7 [3]", "result": "inactive"}]}, {"smiles": "CC[C@@]1(O)C(=O)OCc2c1cc1n(c2=O)Cc2cc3ccccc3nc2-1", "note": "[CAMPTOTHECIN]", "values": [{"measurement": "Activity", "setting": "HeLa [4]", "result": 17.7, "unit": "%"}, {"measurement": "Activity", "setting": "HeLa [5]", "result": 68.6, "unit": "%"}]}, {"smiles": "CCn1cc(-c2ccccc2)c(=O)c2c(OC)cc(OC)cc21", "note": "[CRATAEMINE]", "values": [{"measurement": "Activity", "setting": "HeLa [6]", "result": 17.2, "unit": "%"}, {"measurement": "Activity", "setting": "HeLa [7]", "result": "Active"}, {"measurement": "Activity", "setting": "HeLa [8]", "result": "Non-toxic"}, {"measurement": "Activity", "setting": "HeLa [9]", "result": "Active"}, {"measurement": "Activity", "setting": "HeLa [10]", "result": "Active"}, {"measurement": "Activity", "setting": "PC-3 [11]", "result": "Non-toxic"}, {"measurement": "Activity", "setting": "PC-3 [12]", "result": "Active"}, {"measurement": "Activity", "setting": "PC-3 [13]", "result": "Active"}, {"measurement": "Activity", "setting": "HeLa [14]", "result": "Dose-dependent effect"}, {"measurement": "Activity", "setting": "HeLa [15]", "result": 76.8, "unit": "%"}, {"measurement": "Activity", "setting": "MCF7 [16]", "result": "inactive"}, {"measurement": "Activity", "setting": "PC-3 [17]", "result": "Active"}, {"measurement": "Activity", "setting": "MCF7 [18]", "result": "inactive"}]}, {"smiles": "CC(C)[C@@H]1CC[C@@H](C)[C@H]2[C@@H]1C[C@H]1[C@@H]3CC=C4C[C@@H](O[C@@H]5O[C@H](CO)[C@@H](O)[C@H](O)[C@H]5O)CC[C@]4(C)[C@H]3CC[C@]21C", "note": "[CRATAENOSIDE]", "values": [{"measurement": "Activity", "setting": "HeLa [6]", "result": 22.5, "unit": "%"}, {"measurement": "Activity", "setting": "HeLa [7]", "result": "Active"}, {"measurement": "Activity", "setting": "HeLa [8]", "result": "Non-toxic"}, {"measurement": "Activity", "setting": "HeLa [9]", "result": "Active"}, {"measurement": "Activity", "setting": "HeLa [10]", "result": "Active"}, {"measurement": "Activity", "setting": "PC-3 [11]", "result": "Non-toxic"}, {"measurement": "Activity", "setting": "PC-3 [12]", "result": "Active"}, {"measurement": "Activity", "setting": "PC-3 [13]", "result": "Active"}, {"measurement": "Activity", "setting": "HeLa [14]", "result": "Dose-dependent effect"}, {"measurement": "Activity", "setting": "HeLa [15]", "result": 63.5, "unit": "%"}, {"measurement": "Activity", "setting": "MCF7 [16]", "result": "inactive"}, {"measurement": "Activity", "setting": "PC-3 [17]", "result": "Active"}, {"measurement": "Activity", "setting": "MCF7 [18]", "result": "inactive"}]}]}
